Measured values reported in the M2OR odorant receptor database.

What was measured:
Details in all cases: stereoisomer not certain
UniProt Q8VFP5 = target: T1, UniProt Q8VFP5
T1 sequence (whole entry): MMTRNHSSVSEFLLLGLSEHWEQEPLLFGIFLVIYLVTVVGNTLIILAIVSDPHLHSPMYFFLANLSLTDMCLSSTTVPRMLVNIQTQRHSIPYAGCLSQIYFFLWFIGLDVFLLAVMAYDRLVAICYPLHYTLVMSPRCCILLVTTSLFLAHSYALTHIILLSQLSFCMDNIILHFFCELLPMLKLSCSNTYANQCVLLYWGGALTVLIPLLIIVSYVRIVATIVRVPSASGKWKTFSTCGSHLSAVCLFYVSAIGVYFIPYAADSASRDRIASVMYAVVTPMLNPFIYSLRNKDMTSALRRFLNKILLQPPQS
Procedure, shortened: (§1)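 Values were gathered from published papers (main text and supplementary material), with extra details requested from the original authors when needed, and checked for typos and inconsistencies. Each receptor–molecule pair is called responsive (active) if the original authors judged the measured signal statistically different from baseline, and non-responsive (inactive) otherwise. Assay methods varied by source, often transient mammalian cell-line luciferase assays. Recorded details include cell line, G-protein, co-transfected protein and tags.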

UniProt Q8VG01 = target: T2, UniProt Q8VG01
T2 sequence (whole entry): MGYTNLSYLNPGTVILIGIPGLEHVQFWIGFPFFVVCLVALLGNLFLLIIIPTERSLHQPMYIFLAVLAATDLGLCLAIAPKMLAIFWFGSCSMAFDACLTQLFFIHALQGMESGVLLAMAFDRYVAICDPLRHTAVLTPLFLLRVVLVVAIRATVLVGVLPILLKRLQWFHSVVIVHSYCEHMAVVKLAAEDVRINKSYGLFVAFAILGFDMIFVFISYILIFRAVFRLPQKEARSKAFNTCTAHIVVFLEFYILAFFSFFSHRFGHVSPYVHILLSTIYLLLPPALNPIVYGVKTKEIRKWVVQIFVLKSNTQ
Procedure, shortened: as §1

UniProt Q8VG26 = target: UniProt Q8VG26
Procedure, shortened: as §1

UniProt Q8VFV2 = target: UniProt Q8VFV2
Procedure, shortened: as §1

UniProt Q8VFV3 = target: UniProt Q8VFV3
Procedure, shortened: as §1

UniProt Q8VFV8 = target: UniProt Q8VFV8
Procedure, shortened: as §1

UniProt Q8VFW7 = target: UniProt Q8VFW7
Procedure, shortened: as §1

UniProt Q8VFZ6 = target: T3, UniProt Q8VFZ6
T3 sequence (whole entry): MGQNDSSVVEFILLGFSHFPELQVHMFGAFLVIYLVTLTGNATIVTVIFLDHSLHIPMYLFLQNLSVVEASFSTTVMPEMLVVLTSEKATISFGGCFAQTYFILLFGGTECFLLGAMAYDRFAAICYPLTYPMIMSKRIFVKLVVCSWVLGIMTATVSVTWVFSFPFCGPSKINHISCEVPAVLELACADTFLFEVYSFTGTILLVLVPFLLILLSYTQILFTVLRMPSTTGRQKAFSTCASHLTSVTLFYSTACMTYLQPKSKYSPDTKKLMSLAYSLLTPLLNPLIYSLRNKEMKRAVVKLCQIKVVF
Procedure, shortened: as §1

UniProt Q8VG22 = target: T4, UniProt Q8VG22
T4 sequence (whole entry): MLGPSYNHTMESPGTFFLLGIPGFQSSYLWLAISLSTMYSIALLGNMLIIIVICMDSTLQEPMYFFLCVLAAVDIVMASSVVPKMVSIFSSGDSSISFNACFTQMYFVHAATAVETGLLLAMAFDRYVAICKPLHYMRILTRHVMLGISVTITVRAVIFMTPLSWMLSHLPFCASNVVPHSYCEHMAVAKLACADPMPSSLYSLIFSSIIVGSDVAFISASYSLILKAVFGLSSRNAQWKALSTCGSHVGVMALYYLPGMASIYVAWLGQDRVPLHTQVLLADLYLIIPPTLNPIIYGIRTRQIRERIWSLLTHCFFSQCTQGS
Procedure, shortened: as §1

UniProt Q8VFQ6 = target: UniProt Q8VFQ6
Procedure, shortened: as §1

Chain of UniProt Q8VG26 (Q8VG26 as listed by the source): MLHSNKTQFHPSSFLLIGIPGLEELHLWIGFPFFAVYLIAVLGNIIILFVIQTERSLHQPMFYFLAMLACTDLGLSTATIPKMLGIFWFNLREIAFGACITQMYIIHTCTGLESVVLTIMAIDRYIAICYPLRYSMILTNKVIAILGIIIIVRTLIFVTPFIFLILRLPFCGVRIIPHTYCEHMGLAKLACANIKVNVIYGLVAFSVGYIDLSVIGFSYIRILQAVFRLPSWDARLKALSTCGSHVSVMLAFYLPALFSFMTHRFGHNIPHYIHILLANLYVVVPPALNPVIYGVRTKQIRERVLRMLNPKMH
Chain of UniProt Q8VFV2 (Q8VFV2 as listed by the source): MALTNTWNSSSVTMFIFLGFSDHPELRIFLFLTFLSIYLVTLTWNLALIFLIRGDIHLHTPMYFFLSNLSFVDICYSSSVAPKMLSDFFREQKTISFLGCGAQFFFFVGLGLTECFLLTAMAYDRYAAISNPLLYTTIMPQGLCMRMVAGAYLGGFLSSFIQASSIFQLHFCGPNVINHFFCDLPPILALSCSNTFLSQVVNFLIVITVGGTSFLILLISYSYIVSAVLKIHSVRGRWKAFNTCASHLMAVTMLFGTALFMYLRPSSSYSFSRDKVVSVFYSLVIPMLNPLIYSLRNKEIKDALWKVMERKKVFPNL
Chain of UniProt Q8VFV8 (Q8VFV8 as listed by the source): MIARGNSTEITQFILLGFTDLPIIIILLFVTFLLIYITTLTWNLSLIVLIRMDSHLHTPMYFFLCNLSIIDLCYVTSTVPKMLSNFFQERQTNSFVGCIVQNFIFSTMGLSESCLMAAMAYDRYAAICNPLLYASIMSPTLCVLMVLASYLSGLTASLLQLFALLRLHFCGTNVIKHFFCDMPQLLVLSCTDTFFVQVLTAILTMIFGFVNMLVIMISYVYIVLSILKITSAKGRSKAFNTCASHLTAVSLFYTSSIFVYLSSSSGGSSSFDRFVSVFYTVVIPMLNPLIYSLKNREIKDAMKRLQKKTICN
Chain of UniProt Q8VFV3 (Q8VFV3 as listed by the source): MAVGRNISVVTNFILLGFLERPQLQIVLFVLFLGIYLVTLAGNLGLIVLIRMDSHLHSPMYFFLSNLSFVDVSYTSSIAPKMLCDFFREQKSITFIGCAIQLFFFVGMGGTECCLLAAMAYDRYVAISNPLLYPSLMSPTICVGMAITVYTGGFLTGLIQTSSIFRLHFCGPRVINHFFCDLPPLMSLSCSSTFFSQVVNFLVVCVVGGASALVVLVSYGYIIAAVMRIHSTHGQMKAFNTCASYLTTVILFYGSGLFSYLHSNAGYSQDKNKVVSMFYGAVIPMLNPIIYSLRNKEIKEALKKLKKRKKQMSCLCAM
Chain of UniProt Q8VFQ6 (Q8VFQ6 as listed by the source): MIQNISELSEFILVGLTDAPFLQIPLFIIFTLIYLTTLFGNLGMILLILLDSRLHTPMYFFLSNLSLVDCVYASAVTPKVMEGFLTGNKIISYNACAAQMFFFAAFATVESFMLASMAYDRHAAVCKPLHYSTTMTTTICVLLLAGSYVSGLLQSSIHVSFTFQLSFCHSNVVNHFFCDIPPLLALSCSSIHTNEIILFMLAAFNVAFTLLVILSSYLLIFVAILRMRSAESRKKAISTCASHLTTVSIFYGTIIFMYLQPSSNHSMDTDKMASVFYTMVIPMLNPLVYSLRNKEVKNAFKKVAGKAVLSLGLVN
Chain of UniProt Q8VFW7 (Q8VFW7 as listed by the source): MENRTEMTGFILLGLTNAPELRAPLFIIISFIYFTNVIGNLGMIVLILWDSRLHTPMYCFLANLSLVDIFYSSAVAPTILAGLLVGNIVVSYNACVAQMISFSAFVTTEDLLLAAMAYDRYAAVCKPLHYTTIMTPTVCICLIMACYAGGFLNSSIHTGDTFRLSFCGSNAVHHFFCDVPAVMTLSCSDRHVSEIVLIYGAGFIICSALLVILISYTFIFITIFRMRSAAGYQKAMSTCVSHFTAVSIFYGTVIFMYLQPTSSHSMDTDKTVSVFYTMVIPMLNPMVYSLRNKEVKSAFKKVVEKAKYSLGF

`CCCCCCCCCCCO` was tested, and the “odorant receptor agonist call” value (UniProt Q8VFP5) was “inactive” and the “odorant receptor agonist call” value (UniProt Q8VG01) was “inactive”.

For `CCCO`, the “odorant receptor agonist call” value (UniProt Q8VFP5) was “inactive” and the “odorant receptor agonist call” value (UniProt Q8VG01) was “inactive”.

With `O=C(O)CCCCCBr` the “odorant receptor agonist call” value (UniProt Q8VFP5) was “inactive” and the “odorant receptor agonist call” value (UniProt Q8VG01) was “active”.

With `C=CC(=O)CCCCC` the “odorant receptor agonist call” value (UniProt Q8VFP5) was “inactive” and the “odorant receptor agonist call” value (UniProt Q8VG01) was “inactive”.

`CCCCCCC(=O)OCCCC` was tested, and the “odorant receptor agonist call” value (UniProt Q8VFP5) was “inactive” and the “odorant receptor agonist call” value (UniProt Q8VG01) was “active”.

In the case of `CCCCCOC(=O)CCC`, the “odorant receptor agonist call” value (UniProt Q8VFP5) was “inactive” and the “odorant receptor agonist call” value (UniProt Q8VG01) was “inactive”.

In the case of `CCCCCC(=Cc1ccccc1)C(OC)OC`, the “odorant receptor agonist call” value (UniProt Q8VFP5) was “inactive” and the “odorant receptor agonist call” value (UniProt Q8VG01) was “inactive”.

With `C=C(CC)CCCC(C)(C)O` the “odorant receptor agonist call” value (UniProt Q8VFP5) was “inactive” and the “odorant receptor agonist call” value (UniProt Q8VG01) was “inactive”.

For `COc1nccnc1C`, the “odorant receptor agonist call” value (UniProt Q8VFP5) was “inactive” and the “odorant receptor agonist call” value (UniProt Q8VG01) was “inactive”.

For `CCOC(=O)CC(C)C`, the “odorant receptor agonist call” value (UniProt Q8VFP5) was “inactive” and the “odorant receptor agonist call” value (UniProt Q8VG01) was “inactive”.

For `CC=Cc1ccc(OC)cc1`, the “odorant receptor agonist call” value (UniProt Q8VFP5) was “inactive” and the “odorant receptor agonist call” value (UniProt Q8VG01) was “inactive”.

With `CCCCCCCOC(=O)C(C)C` the “odorant receptor agonist call” value (UniProt Q8VFP5) was “inactive” and the “odorant receptor agonist call” value (UniProt Q8VG01) was “inactive”.

For `COc1ccccc1`, the “odorant receptor agonist call” value (UniProt Q8VFP5) was “inactive” and the “odorant receptor agonist call” value (UniProt Q8VG01) was “inactive”.

`O=C(O)C1CCC1` was tested, and the “odorant receptor agonist call” value (UniProt Q8VFP5) was “inactive” and the “odorant receptor agonist call” value (UniProt Q8VG01) was “inactive”.

In the case of `CC(=O)OCCc1ccccc1`, the “odorant receptor agonist call” value (UniProt Q8VFP5) was “inactive” and the “odorant receptor agonist call” value (UniProt Q8VG01) was “inactive”.

In the case of `CC(C)=C1CCC(C)CC1=O` (centres undefined), the “odorant receptor agonist call” value (UniProt Q8VFP5) was “inactive” and the “odorant receptor agonist call” value (UniProt Q8VG01) was “inactive”.

For `CCN(CC)CC`, the “odorant receptor agonist call” value (UniProt Q8VFP5) was “inactive” and the “odorant receptor agonist call” value (UniProt Q8VG01) was “inactive”.

`CC1CC=CCCCCCCCCCC(=O)C1` (centres undefined) was tested, and the “odorant receptor agonist call” value (UniProt Q8VFP5) was “inactive” and the “odorant receptor agonist call” value (UniProt Q8VG01) was “inactive”.

`CCCCCCCCC=CC=O` was tested, and the “odorant receptor agonist call” value (UniProt Q8VFP5) was “inactive” and the “odorant receptor agonist call” value (UniProt Q8VG01) was “inactive”.

For `CCCCCOC(=O)CC`, the “odorant receptor agonist call” value (UniProt Q8VFP5) was “inactive” and the “odorant receptor agonist call” value (UniProt Q8VG01) was “inactive”.

In the case of `CC(=O)OCc1ccc2c(c1)OCO2`, the “odorant receptor agonist call” value (UniProt Q8VFP5) was “inactive” and the “odorant receptor agonist call” value (UniProt Q8VG01) was “inactive”.

With `CCCCC=O` the “odorant receptor agonist call” value (UniProt Q8VFP5) was “inactive”, the “odorant receptor agonist call” value (UniProt Q8VG01) was “inactive” and the “odorant receptor agonist call” value (UniProt Q8VG26) was “inactive”.

`CC1CCCCCCCCCCCCC(=O)C1` (centres undefined) was tested, and the “odorant receptor agonist call” value (UniProt Q8VFV2) was “inactive”, the “odorant receptor agonist call” value (UniProt Q8VFV3) was “inactive” and the “odorant receptor agonist call” value (UniProt Q8VFV8) was “inactive”. The “odorant receptor agonist call” value (UniProt Q8VFW7) was “inactive”.

In the case of `Cc1ccccc1OC(=O)C(C)C`, the “odorant receptor agonist call” value (UniProt Q8VFP5) was “inactive” and the “odorant receptor agonist call” value (UniProt Q8VG01) was “inactive”.

With `O=C([O-])CCCCCCCC(=O)[O-].[H+].[H+]` the “odorant receptor agonist call” value (UniProt Q8VFP5) was “inactive”, the “odorant receptor agonist call” value (UniProt Q8VG01) was “inactive” and the “odorant receptor agonist call” value (UniProt Q8VG26) was “inactive”.

In the case of `CCCC(C)=O`, the “odorant receptor agonist call” value (UniProt Q8VFZ6) was “inactive”, the “odorant receptor agonist call” value (UniProt Q8VG01) was “inactive” and the “odorant receptor agonist call” value (UniProt Q8VG22) was “inactive”. For the same molecule, the “odorant receptor agonist call” value (UniProt Q8VG26) was “inactive”.

With `CCCCCO` the “odorant receptor agonist call” value (UniProt Q8VFZ6) was “inactive”, the “odorant receptor agonist call” value (UniProt Q8VG01) was “inactive” and the “odorant receptor agonist call” value (UniProt Q8VG22) was “active”.

With `CCCCOC(=O)C(C)OC(=O)CCC` (centres undefined) the “odorant receptor agonist call” value (UniProt Q8VFZ6) was “inactive”, the “odorant receptor agonist call” value (UniProt Q8VG01) was “inactive” and the “odorant receptor agonist call” value (UniProt Q8VG22) was “inactive”.

`CCCCCCC(C)O` (centres undefined) was tested, and the “odorant receptor agonist call” value (UniProt Q8VFP5) was “inactive” and the “odorant receptor agonist call” value (UniProt Q8VG01) was “inactive”.

For `CCC(C(=O)O)c1ccccc1` (centres undefined), the “odorant receptor agonist call” value (UniProt Q8VFZ6) was “inactive”, the “odorant receptor agonist call” value (UniProt Q8VG01) was “inactive” and the “odorant receptor agonist call” value (UniProt Q8VG22) was “inactive”.

For `CCCCCCCCOC=O`, the “odorant receptor agonist call” value (UniProt Q8VFP5) was “inactive” and the “odorant receptor agonist call” value (UniProt Q8VG01) was “inactive”.

For `Cc1c(C)c(C)c(C=O)c(C)c1C`, the “odorant receptor agonist call” value (UniProt Q8VFP5) was “inactive” and the “odorant receptor agonist call” value (UniProt Q8VG01) was “inactive”.

In the case of `CCCCCC(C=O)=Cc1ccccc1`, the “odorant receptor agonist call” value (UniProt Q8VFP5) was “inactive” and the “odorant receptor agonist call” value (UniProt Q8VG01) was “inactive”.

`CC(C)CCN` was tested, and the “odorant receptor agonist call” value (UniProt Q8VFP5) was “inactive” and the “odorant receptor agonist call” value (UniProt Q8VG01) was “inactive”.

For `CCCCOC(=O)CCC`, the “odorant receptor agonist call” value (UniProt Q8VG26) was “inactive”.

For `OCC=Cc1ccccc1`, the “odorant receptor agonist call” value (UniProt Q8VFP5) was “inactive” and the “odorant receptor agonist call” value (UniProt Q8VG01) was “inactive”.

With `OCCCCCCCCCO` the “odorant receptor agonist call” value (UniProt Q8VFP5) was “inactive” and the “odorant receptor agonist call” value (UniProt Q8VG01) was “inactive”.

With `CC=CC(=O)C1=C(C)CCCC1(C)C` the “odorant receptor agonist call” value (UniProt Q8VFP5) was “inactive” and the “odorant receptor agonist call” value (UniProt Q8VG01) was “inactive”.

With `CC(=O)C1(C)CC2=C(CCCC2(C)C)CC1C` (centres undefined) the “odorant receptor agonist call” value (UniProt Q8VFP5) was “inactive” and the “odorant receptor agonist call” value (UniProt Q8VG01) was “inactive”.

For `C=C1C2CCC(C2)C1(C)C` (centres undefined), the “odorant receptor agonist call” value (UniProt Q8VFP5) was “inactive” and the “odorant receptor agonist call” value (UniProt Q8VG01) was “inactive”.

`O=c1ccc2ccccc2o1` was tested, and the “odorant receptor agonist call” value (UniProt Q8VFQ6) was “inactive”, the “odorant receptor agonist call” value (UniProt Q8VFZ6) was “inactive” and the “odorant receptor agonist call” value (UniProt Q8VG01) was “inactive”. The “odorant receptor agonist call” value (UniProt Q8VG22) was “active”.

For `CCCCCCC(=O)[O-].[H+]`, the “odorant receptor agonist call” value (UniProt Q8VFZ6) was “inactive”, the “odorant receptor agonist call” value (UniProt Q8VG01) was “active” and the “odorant receptor agonist call” value (UniProt Q8VG22) was “inactive”. For the same molecule, the “odorant receptor agonist call” value (UniProt Q8VG26) was “inactive”.

In the case of `C1CCOC1`, the “odorant receptor agonist call” value (UniProt Q8VFP5) was “inactive” and the “odorant receptor agonist call” value (UniProt Q8VG01) was “inactive”.

For `CCCCCCCC(=O)[O-].[H+]`, the “odorant receptor agonist call” value (UniProt Q8VFZ6) was “inactive”, the “odorant receptor agonist call” value (UniProt Q8VG01) was “active” and the “odorant receptor agonist call” value (UniProt Q8VG22) was “inactive”. For the same molecule, the “odorant receptor agonist call” value (UniProt Q8VG26) was “inactive”.

`CCC=CCCCCC=O` was tested, and the “odorant receptor agonist call” value (UniProt Q8VFP5) was “inactive” and the “odorant receptor agonist call” value (UniProt Q8VG01) was “active”.

`CCC(C)O` (centres undefined) was tested, and the “odorant receptor agonist call” value (UniProt Q8VFP5) was “inactive” and the “odorant receptor agonist call” value (UniProt Q8VG01) was “inactive”.

For `CCSCC`, the “odorant receptor agonist call” value (UniProt Q8VFP5) was “inactive” and the “odorant receptor agonist call” value (UniProt Q8VG01) was “inactive”.

`Cc1ccc(C(C)C)c(O)c1` was tested, and the “odorant receptor agonist call” value (UniProt Q8VFP5) was “inactive” and the “odorant receptor agonist call” value (UniProt Q8VG01) was “inactive”.

For `CC(C)=CCCC(C)=CCOC(=O)C(C)C`, the “odorant receptor agonist call” value (UniProt Q8VFP5) was “inactive” and the “odorant receptor agonist call” value (UniProt Q8VG01) was “inactive”.

In the case of `CCCCCCCCCCOC(C)=O`, the “odorant receptor agonist call” value (UniProt Q8VFP5) was “inactive” and the “odorant receptor agonist call” value (UniProt Q8VG01) was “inactive”.
